Results from ChEMBL document CHEMBL1128519, “Semisynthetic chemical modification of the antifungal lipopeptide echinocandin B (ECB): structure-activity studies of the lipophilic and geometric parameters of polyarylated acyl analogs of ECB” (J Med Chem, 1995).
≈ marks a conversion by molar mass, not a printed value. Numbered stars: 1 amine (or outer) side, 2 acyl side, 3 side chain; on linkers, the order of the positions; unused ones are H or OH. Bridge positions count the residues as written; N and C are the ends. Square brackets hold non-standard residues; d marks the D form. Peptide text beside a SMILES is read from it. * marks the point of attachment. Orn(4R-OH,5R-OH) = O=C([C@H](C[C@@H](O)[C@@H](O)N[*:3])N[*:1])[*:2]; X16 = O=C(c1ccc(OCCOCCC23C[C@H]4C[C@@H](C2)C[C@@H](C3)C4)cc1)*; hTyr(3S-OH,4S-OH) = N[C@H](C(=O)O)[C@H](O)[C@@H](O)c1ccc(O)cc1; X17 = CCCCOCCOc1ccc(C#Cc2ccc(-c3ccc(C(=O)*)cc3)cc2)cc1; X20 = CCCCCOc1ccc(C#Cc2ccc(-c3ccc(C(=O)*)cc3)cc2)cc1; Pro(3S-OH,4S-Me) = C[C@H]1CN[C@H](C(=O)O)[C@H]1O; X14 = COc1ccc(C#Cc2ccc(-c3ccc(C(=O)*)cc3)cc2)cc1; X18 = O=C(c1ccc(C#Cc2ccc(-c3ccccc3)cc2)cc1)*; X21 = CCCCOc1ccc(-c2ccc(C(=O)*)cc2)cc1; X15 = CCCCCCOc1ccc2cc(C(=O)*)ccc2c1; X19 = CCCCCCCCOCCOc1ccc(C(=O)*)cc1; Hyp = O=C(O)[C@@H]1C[C@@H](O)CN1

Legend:
[1] = molecular target: Beta-1,3-glucan synthase (Candida albicans) (UniProt O13428); assay: In vitro inhibition of glucan synthase obtained from Candida albicans at a concentration of 10 ug/mL.
Beta-1,3-glucan synthase (Candida albicans), sequence (O13428 as listed by the source): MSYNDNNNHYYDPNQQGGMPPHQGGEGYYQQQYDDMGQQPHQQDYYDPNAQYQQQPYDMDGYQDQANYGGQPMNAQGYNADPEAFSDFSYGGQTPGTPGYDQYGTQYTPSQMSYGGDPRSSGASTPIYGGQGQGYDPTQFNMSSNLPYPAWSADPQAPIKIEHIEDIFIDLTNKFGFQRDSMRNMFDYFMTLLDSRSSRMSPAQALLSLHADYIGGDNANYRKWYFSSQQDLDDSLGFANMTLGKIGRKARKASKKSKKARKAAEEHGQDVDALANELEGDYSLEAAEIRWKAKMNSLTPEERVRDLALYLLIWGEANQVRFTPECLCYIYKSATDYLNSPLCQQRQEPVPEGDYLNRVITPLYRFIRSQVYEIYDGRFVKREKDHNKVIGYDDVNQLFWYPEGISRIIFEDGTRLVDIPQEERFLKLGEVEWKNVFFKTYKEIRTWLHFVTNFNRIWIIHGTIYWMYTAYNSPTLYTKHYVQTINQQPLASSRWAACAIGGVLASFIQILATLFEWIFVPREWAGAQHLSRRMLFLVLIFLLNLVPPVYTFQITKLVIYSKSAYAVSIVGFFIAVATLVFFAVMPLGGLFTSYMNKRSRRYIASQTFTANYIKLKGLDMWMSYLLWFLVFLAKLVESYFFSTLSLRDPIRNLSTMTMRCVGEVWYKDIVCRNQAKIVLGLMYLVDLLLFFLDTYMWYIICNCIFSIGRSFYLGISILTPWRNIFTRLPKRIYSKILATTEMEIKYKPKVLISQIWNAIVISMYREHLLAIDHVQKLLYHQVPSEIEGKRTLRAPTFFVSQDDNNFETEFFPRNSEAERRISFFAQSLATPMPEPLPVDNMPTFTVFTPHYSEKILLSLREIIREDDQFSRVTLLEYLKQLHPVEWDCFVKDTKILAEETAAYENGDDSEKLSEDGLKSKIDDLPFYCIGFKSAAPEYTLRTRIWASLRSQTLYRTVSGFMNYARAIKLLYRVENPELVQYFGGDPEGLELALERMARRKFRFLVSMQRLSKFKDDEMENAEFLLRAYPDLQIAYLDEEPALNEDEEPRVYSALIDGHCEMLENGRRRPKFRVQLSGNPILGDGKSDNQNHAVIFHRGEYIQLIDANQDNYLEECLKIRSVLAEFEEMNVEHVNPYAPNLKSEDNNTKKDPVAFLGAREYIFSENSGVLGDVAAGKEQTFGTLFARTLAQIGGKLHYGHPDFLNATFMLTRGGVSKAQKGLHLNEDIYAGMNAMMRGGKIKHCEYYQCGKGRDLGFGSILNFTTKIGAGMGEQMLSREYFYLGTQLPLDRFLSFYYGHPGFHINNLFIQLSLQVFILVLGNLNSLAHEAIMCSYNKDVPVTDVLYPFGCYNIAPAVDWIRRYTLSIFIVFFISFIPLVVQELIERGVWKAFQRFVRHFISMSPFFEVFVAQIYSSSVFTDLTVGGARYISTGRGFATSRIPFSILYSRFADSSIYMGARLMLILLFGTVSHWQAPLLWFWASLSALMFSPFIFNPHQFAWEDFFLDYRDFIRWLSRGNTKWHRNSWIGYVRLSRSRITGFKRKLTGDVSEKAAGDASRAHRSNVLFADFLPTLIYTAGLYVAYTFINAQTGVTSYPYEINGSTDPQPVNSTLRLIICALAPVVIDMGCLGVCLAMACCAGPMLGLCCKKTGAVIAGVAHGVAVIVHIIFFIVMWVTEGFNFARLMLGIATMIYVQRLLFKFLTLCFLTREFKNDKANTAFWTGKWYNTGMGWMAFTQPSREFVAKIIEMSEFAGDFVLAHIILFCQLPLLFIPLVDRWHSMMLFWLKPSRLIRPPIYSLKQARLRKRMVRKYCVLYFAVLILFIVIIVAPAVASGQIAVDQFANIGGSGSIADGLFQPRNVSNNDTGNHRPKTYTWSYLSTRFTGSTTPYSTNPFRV
Outline: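 Purified, solubilized β-(1,3)-D-glucan synthase prepared from C. albicans. Percent inhibition measured at 10 µg/mL compound, single determination.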

[2] = tested on: Candida albicans; assay: Antifungal activity against Candida albicans; format: functional
Outline: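 Broth microdilution, C. albicans A26 (ATCC 62342) grown on Sabouraud dextrose agar at 35 °C; inoculum 1 × 10^5 conidia/mL in antibiotic 3 broth. Compounds dissolved at 1.0 mg/mL in methanol, 2-fold serial dilutions from 80 µg/mL, duplicate. Read after 48 h at 35 °C. MIC = lowest concentration completely inhibiting visible growth.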

[3] = tested on: Candida albicans; assay: In vivo antifungal activity administered orally against Candida albicans infections in mice.; format: functional; details: po
Outline: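 X-irradiated (400 r, 24 h prior) male ICR mice infected iv with 2 × 10^6 C. albicans A26 cells. Oral gavage in cremophor (5%)/linoleic acid (8%)/water vehicle, b.i.d. × 4 starting immediately post-infection. 10 mice per dose level. Study ends at day 7; ED50 = dose giving 50% survival, by Reed-Muench.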

[4] = tested on: Candida albicans; assay: In vivo antifungal activity administered intraperitoneally against Candida albicans infections in mice.; format: functional; details: ip
Outline: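 Male ICR mice (18-20 g), X-irradiated with 400 r 24 h before iv tail-vein infection with 2 × 10^6 C. albicans A26 cells in saline. Compounds suspended in β-cyclodextrin, given parenterally at 0, 4, 24 and 48 h post-infection. 10 mice per dose, top dose 10 mg/kg with 2-fold dilutions down to 0.039 mg/kg. 7-day survival; ED50 by Reed-Muench.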

Row | SMILES | inhibition [1] | MIC [2] | ED50 [3] | ED50 [4]
1 | COc1ccc(C#Cc2ccc(-c3ccc(C(=O)N[C@H]4C[C@@H](O)[C@@H](O)NC(=O)[C@@H]5[C@@H](O)[C@@H](C)CN5C(=O)[C@H]([C@@H](C)O)NC(=O)[C@H]([C@H](O)[C@@H](O)c5ccc(O)cc5)NC(=O)[C@@H]5C[C@@H](O)CN5C(=O)[C@H]([C@@H](C)O)NC4=O)cc3)cc2)cc1 (X14-[Orn(4R-OH,5R-OH)]T[Hyp][hTyr(3S-OH,4S-OH)]T[Pro(3S-OH,4S-Me)]; lactam 1-C) | 81% | 0.02 µg/mL (≈ 0.018 µM) | 19 mg/kg | 
2 | CCCCCCOc1ccc2cc(C(=O)N[C@H]3C[C@@H](O)[C@@H](O)NC(=O)[C@@H]4[C@@H](O)[C@@H](C)CN4C(=O)[C@H]([C@@H](C)O)NC(=O)[C@H]([C@H](O)[C@@H](O)c4ccc(O)cc4)NC(=O)[C@@H]4C[C@@H](O)CN4C(=O)[C@H]([C@@H](C)O)NC3=O)ccc2c1 (X15-[Orn(4R-OH,5R-OH)]T[Hyp][hTyr(3S-OH,4S-OH)]T[Pro(3S-OH,4S-Me)]; lactam 1-C) | 77.7% | 0.039 µg/mL (≈ 0.0371 µM) |  | 2.8 mg/kg
3 | C[C@@H](O)[C@@H]1NC(=O)[C@H]([C@H](O)[C@@H](O)c2ccc(O)cc2)NC(=O)[C@@H]2C[C@@H](O)CN2C(=O)[C@H]([C@@H](C)O)NC(=O)[C@@H](NC(=O)c2ccc(OCCOCCC34C[C@H]5C[C@@H](C3)C[C@@H](C4)C5)cc2)C[C@@H](O)[C@@H](O)NC(=O)[C@@H]2[C@@H](O)[C@@H](C)CN2C1=O (X16-[Orn(4R-OH,5R-OH)]T[Hyp][hTyr(3S-OH,4S-OH)]T[Pro(3S-OH,4S-Me)]; lactam 1-C) | 72.3% | 0.039 µg/mL (≈ 0.0347 µM) | > 50 mg/kg | 
4 | CCCCOCCOc1ccc(C#Cc2ccc(-c3ccc(C(=O)N[C@H]4C[C@@H](O)[C@@H](O)NC(=O)[C@@H]5[C@@H](O)[C@@H](C)CN5C(=O)[C@H]([C@@H](C)O)NC(=O)[C@H]([C@H](O)[C@@H](O)c5ccc(O)cc5)NC(=O)[C@@H]5C[C@@H](O)CN5C(=O)[C@H]([C@@H](C)O)NC4=O)cc3)cc2)cc1 (X17-[Orn(4R-OH,5R-OH)]T[Hyp][hTyr(3S-OH,4S-OH)]T[Pro(3S-OH,4S-Me)]; lactam 1-C) | 81.9% | 0.02 µg/mL (≈ 0.0167 µM) | 10.6 mg/kg | 
5 | C[C@@H](O)[C@@H]1NC(=O)[C@H]([C@H](O)[C@@H](O)c2ccc(O)cc2)NC(=O)[C@@H]2C[C@@H](O)CN2C(=O)[C@H]([C@@H](C)O)NC(=O)[C@@H](NC(=O)c2ccc(C#Cc3ccc(-c4ccccc4)cc3)cc2)C[C@@H](O)[C@@H](O)NC(=O)[C@@H]2[C@@H](O)[C@@H](C)CN2C1=O (X18-[Orn(4R-OH,5R-OH)]T[Hyp][hTyr(3S-OH,4S-OH)]T[Pro(3S-OH,4S-Me)]; lactam 1-C) | 78.2% | 0.078 µg/mL (≈ 0.0723 µM) |  | 1.7 mg/kg
6 | CCCCCCCCOCCOc1ccc(C(=O)N[C@H]2C[C@@H](O)[C@@H](O)NC(=O)[C@@H]3[C@@H](O)[C@@H](C)CN3C(=O)[C@H]([C@@H](C)O)NC(=O)[C@H]([C@H](O)[C@@H](O)c3ccc(O)cc3)NC(=O)[C@@H]3C[C@@H](O)CN3C(=O)[C@H]([C@@H](C)O)NC2=O)cc1 (X19-[Orn(4R-OH,5R-OH)]T[Hyp][hTyr(3S-OH,4S-OH)]T[Pro(3S-OH,4S-Me)]; lactam 1-C) | 54.8% | 2.5 µg/mL (≈ 2.33 µM) |  | 4.4 mg/kg
7 | CCCCCOc1ccc(C#Cc2ccc(-c3ccc(C(=O)N[C@H]4C[C@@H](O)[C@@H](O)NC(=O)[C@@H]5[C@@H](O)[C@@H](C)CN5C(=O)[C@H]([C@@H](C)O)NC(=O)[C@H]([C@H](O)[C@@H](O)c5ccc(O)cc5)NC(=O)[C@@H]5C[C@@H](O)CN5C(=O)[C@H]([C@@H](C)O)NC4=O)cc3)cc2)cc1 (X20-[Orn(4R-OH,5R-OH)]T[Hyp][hTyr(3S-OH,4S-OH)]T[Pro(3S-OH,4S-Me)]; lactam 1-C) | 82.3% | < 0.01 µg/mL | 8.8 mg/kg | 
8 | CCCCOc1ccc(-c2ccc(C(=O)N[C@H]3C[C@@H](O)[C@@H](O)NC(=O)[C@@H]4[C@@H](O)[C@@H](C)CN4C(=O)[C@H]([C@@H](C)O)NC(=O)[C@H]([C@H](O)[C@@H](O)c4ccc(O)cc4)NC(=O)[C@@H]4C[C@@H](O)CN4C(=O)[C@H]([C@@H](C)O)NC3=O)cc2)cc1 (X21-[Orn(4R-OH,5R-OH)]T[Hyp][hTyr(3S-OH,4S-OH)]T[Pro(3S-OH,4S-Me)]; lactam 1-C) | 71.4% | 0.078 µg/mL (≈ 0.0743 µM) |  | 0.8 mg/kg
